{
  "source": "ChEMBL document CHEMBL4376862",
  "about": "“Synthesis and evaluation of novel chlorophyll a derivatives as potent photosensitizers for photodynamic therapy” (Eur J Med Chem, 2020)",
  "key": {"A549 [1]": {"tested_on": "A549", "assay": "Cytotoxicity against human A549 cells assessed as apoptotic lesions in absence of light by fluorescence microscopic method", "type": "cell-based"}, "Mus musculus [2]": {"tested_on": "Mus musculus", "assay": "Phototoxicity in ICR mouse assessed as change in auricles 0.45 mg/kg, iv in presence of 10 mW/cm2 light irradiation for 10 mins upto 7 days measured after 1day of light irradiation by H and E staining based microscopic analysis", "type": "organism-based", "settings": "in vivo; call rule not given here"}, "A549 [3]": {"tested_on": "A549", "assay": "Induction of apoptosis in human A549 cells assessed as necrosis incubated for 4 hrs under dark condition by annexin V-FITC and propidium iodide staining based flow cytometric analysis (reference value: 0.00%)", "type": "cell-based", "settings": "a549, 4 h"}, "Mus musculus [4]": {"tested_on": "Mus musculus", "assay": "Phototoxicity in ICR mouse assessed as ear weight at 0.45 mg/kg, iv followed by 10 mW/cm2 light irradiation for 10 mins at 7 days after drug challenge measured after 1 day of light irradiation (13.2 +/- 1.6 mg)", "type": "organism-based", "settings": "in vivo"}, "[5]": {"assay": "Drug localization in lysosome of human A549 cells at 1 uM after 4 hrs by lyso-tracker blue based fluorescence microscopic method", "type": "ADME, subcellular", "settings": "a549, 4 h", "procedure,_shortened": "(§1)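 A549 cells on coverslips at 1×10^4 cells/mL exposed to […] (so in the source) photosensitizer in complete medium for 4 h, washed, fixed in 4% paraformaldehyde 20 min, then probed 30 min at 37 °C with Mito-Tracker Green, Lyso-Tracker Blue or ER-Tracker Green; fluorescence microscopy, three repeats, minimal ambient light.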"}, "[6]": {"assay": "Drug localization in endoplasmic reticulum of human A549 cells at 1 uM after 4 hrs by DiOC6(3) ER-tracker green based fluorescence microscopic method", "type": "ADME, subcellular", "settings": "a549, 4 h", "procedure,_shortened": "as §1"}, "[7]": {"assay": "Drug localization in mitochondria of human A549 cells at 1 uM after 4 hrs by mito-tracker green based fluorescence microscopic method", "type": "ADME", "settings": "a549, 4 h", "procedure,_shortened": "as §1"}, "[8]": {"assay": "Drug uptake in BALB/c nude mouse xenografted with A549 cells assessed as drug level in kidney at 0.3 mg/kg, iv measured at 12 hrs by fluorescence assay", "type": "ADME, organism-based", "settings": "in vivo", "procedure,_shortened": "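A549 tumor-bearing mice dosed via tail vein (1 mg/kg in methods; 0.3 mg/kg in text) at tumors ~150–170 mm3, n = 3; whole-body imaging 0–24 h; at 6 and 12 h mice killed, heart, liver, spleen, lung, kidney, brain, tumor imaged ex vivo, excitation 420 nm, emission 650 nm.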"}},
  "data": [
    {"smiles": "CCCCOC(C)c1c(C)c2cc3nc(c4c5[nH]c(cc6nc(cc1[nH]2)C(C)=C6CC)c(C)c5C(=O)C4)[C@@H](CCC(=O)NCC(=O)CCC(=O)O)[C@@H]3C", "note": "(stereo partly specified)", "values": [
      {"measurement": "Activity", "setting": "A549 [1]", "value": "Non-Toxic"},
      {"measurement": "Activity", "setting": "Mus musculus [2]", "value": "Non-Toxic"},
      {"measurement": "Activity", "setting": "A549 [3]", "value": 2.3, "unit": "%"},
      {"measurement": "Activity", "setting": "Mus musculus [4]", "value": 12.9, "unit": "mg"},
      {"measurement": "Drug uptake", "setting": "[5]", "value": "Active"},
      {"measurement": "Drug uptake", "setting": "[6]", "value": "Active"},
      {"measurement": "Drug uptake", "setting": "[7]", "value": "Active"},
      {"measurement": "Drug uptake", "setting": "[8]", "value": "Not Active"}
    ]},
    {"smiles": "CCC1=C(C)c2cc3[nH]c(cc4nc(c5c6[nH]c(cc1n2)c(C)c6C(=O)C5)[C@@H](CCC(=O)NCC(=O)CCC(=O)O)[C@@H]4C)c(C)c3C(C)OCCO", "note": "(stereo partly specified)", "values": [
      {"measurement": "Activity", "setting": "A549 [1]", "value": "Non-Toxic"},
      {"measurement": "Activity", "setting": "Mus musculus [2]", "value": "Non-Toxic"},
      {"measurement": "Activity", "setting": "A549 [3]", "value": 2.75, "unit": "%"},
      {"measurement": "Activity", "setting": "Mus musculus [4]", "value": 13.4, "unit": "mg"},
      {"measurement": "Drug uptake", "setting": "[5]", "value": "Active"},
      {"measurement": "Drug uptake", "setting": "[6]", "value": "Active"},
      {"measurement": "Drug uptake", "setting": "[7]", "value": "Active"},
      {"measurement": "Drug uptake", "setting": "[8]", "value": "Not Active"}
    ]}
  ]
}
